For assay [1], the system named is HT-22. Description: Inhibition of glutamate-induced intracellular calcium level in mouse HT22 cells at 50 uM after 8 hrs by Flu-4 AM probe based fluorescence microscopic analysis relative to control. The assay is classed as functional. The essentials:
(§1)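 HT22 mouse hippocampal cells (DMEM, 10% FBS, penicillin/streptomycin, 37 °C, 5% CO2) were seeded at 5 × 10^4 cells/well and co-treated with 5 mM glutamate and the test agent for 8 h. They were then loaded with 2 μM Fluo-4 AM and rinsed with phenol-red-free medium. Fluorescence images were quantified as fold change versus untreated control cells (mean ± SEM).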

A short description of assay [2]: Antioxidant activity assessed as DPPH radical scavenging activity. The assay is classed as functional. In general terms: Loss of DPPH colour is used to gauge radical scavenging.
For assay [3], the target named is MAP kinase p38 (Mus musculus) (UniProt P47811+O08911+Q9WUI1+Q9Z1B7). Description: Inhibition of glutamate-induced p38 phosphorylation in mouse HT22 cells at 50 to 100 uM after 8 hrs by Western blot analysis. The assay is classed as cell-based. The essentials:
(§2)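 Mouse hippocampal HT22 cells were grown in DMEM with 10% FBS and penicillin/streptomycin at 37 °C in 5% CO2. Cells were exposed to 5 mM glutamate plus 50 or 100 μM compound for 8 h, then lysed in RIPA buffer with protease inhibitors. Lysates were run on SDS-PAGE and transferred to PVDF. Membranes were blocked in 5% milk and probed for 1 h with p-/total ERK1/2, JNK, p38 and GAPDH antibodies. Chemiluminescent bands were quantified as fold of control; mean ± SEM.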
On the technique in general: A western blot detects proteins with antibodies after separation by electrophoresis.

The species named for the next assay is Mus musculus. Description: Inhibition of glutamate-induced JNK phosphorylation in mouse HT22 cells at 50 to 100 uM after 8 hrs by Western blot analysis. In kind it is cell-based. The essentials:
as §2

Assay [4] concerns the target Mitogen-activated protein kinase 1 and 3 (ERK2 and ERK1) (Mus musculus) (UniProt P63085+Q63844). Description: Inhibition of glutamate-induced ERK1/2 phosphorylation in mouse HT22 cells at 50 to 100 uM after 8 hrs by Western blot analysis. In kind it is cell-based. The essentials: as §2
The test system of assay [5] is HT-22. Description: Neuroprotective activity against glutamate-induced neuronal cell death in mouse HT22 cells assessed as increase in cell viability after 24 hrs by Ez-CyTox reagent based assay. In kind it is functional. The procedure, abridged:
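HT22 cells (DMEM/10% FBS, 37 °C, 5% CO2) were plated at 1 × 10^4 per well and left to adhere for 24 h. Glutamate (5 mM final) was added together with compounds for 24 h. EZ-Cytox reagent was applied for 30 min and absorbance read at 450 nm. Viability is given as % of untreated live control; mean ± SEM.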

For assay [6], the system named is HT-22. Description: Neuroprotective activity against glutamate-induced neuronal cell death in mouse HT22 cells assessed as increase in cell viability at 50 to 100 uM after 24 hrs by microscopy. The assay is classed as functional, cell-based.
Assay [7] has as its system HT-22. Description: Inhibition of glutamate-induced intracellular ROS generation in mouse HT22 cells at 50 to 100 uM after 8 hrs by DCF-DA probe based fluorescence microscopic analysis. In kind it is functional, cell-based. The essentials: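 HT22 cells were seeded at 1 × 10^4 per well in DMEM/10% FBS at 37 °C, 5% CO2. They were exposed to 5 mM glutamate with or without compound for 8 h, loaded with 10 μM DCF-DA for 30 min and washed three times with PBS. DCF fluorescence was read at ex 495/em 517 nm on a plate reader and expressed against control; images were taken by fluorescence microscopy. Mean ± SEM.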

The subject of assay [8] is HT-22. Description: Inhibition of glutamate-induced intracellular calcium level in mouse HT22 cells at 100 uM after 8 hrs by Flu-4 AM probe based fluorescence microscopic analysis relative to control. The assay is classed as functional. The procedure, abridged:
as §1

Assay [9] can be described thus: Antioxidant activity assessed as DPPH radical scavenging activity at 100 uM. The assay is classed as functional.
In assay [10] the test system is HT-22. Description: Neuroprotective activity against glutamate-induced apoptotic cell death in mouse HT22 cells at 50 to 100 uM after 10 hrs by Alexa fluor-488 annexin V/PI staining based cytometric analysis. In kind it is functional. The procedure, abridged: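 HT22 cells were seeded at 2 × 10^5 per well and treated with 5 mM glutamate and 50 or 100 μM compound for 10 h. Cells were harvested, washed in PBS, and equal numbers were labelled with Alexa Fluor 488 annexin V in binding buffer for 20 min, then with propidium iodide. Cells were counted by image-based cytometry as % annexin V-positive; mean ± SEM.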

The text below walks through data of ChEMBL document CHEMBL4145583, “Neuroprotective Compound from an Endophytic Fungus, Colletotrichum sp. JS-0367” (J Nat Prod, 2018).

Calls of active or inactive are those of the source. No cut-off for these calls is given here.

Usually IC50 stands for the concentration needed to halve the response being measured.

Sequence of Mitogen-activated protein kinase 1 and 3 (ERK2 and ERK1) (Mus musculus) (P63085 whole entry, looked up): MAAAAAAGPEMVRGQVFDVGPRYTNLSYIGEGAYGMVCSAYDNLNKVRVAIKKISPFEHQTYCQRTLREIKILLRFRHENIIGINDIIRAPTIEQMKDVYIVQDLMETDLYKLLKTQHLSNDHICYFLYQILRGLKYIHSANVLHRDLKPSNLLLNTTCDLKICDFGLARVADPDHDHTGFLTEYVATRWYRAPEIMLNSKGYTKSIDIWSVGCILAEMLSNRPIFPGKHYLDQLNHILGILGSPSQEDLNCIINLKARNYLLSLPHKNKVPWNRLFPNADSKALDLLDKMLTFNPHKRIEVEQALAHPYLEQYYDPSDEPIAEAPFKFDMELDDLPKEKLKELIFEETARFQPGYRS
Sequence of Mitogen-activated protein kinase 1 and 3 (ERK2 and ERK1) (Mus musculus) (Q63844 whole entry, looked up): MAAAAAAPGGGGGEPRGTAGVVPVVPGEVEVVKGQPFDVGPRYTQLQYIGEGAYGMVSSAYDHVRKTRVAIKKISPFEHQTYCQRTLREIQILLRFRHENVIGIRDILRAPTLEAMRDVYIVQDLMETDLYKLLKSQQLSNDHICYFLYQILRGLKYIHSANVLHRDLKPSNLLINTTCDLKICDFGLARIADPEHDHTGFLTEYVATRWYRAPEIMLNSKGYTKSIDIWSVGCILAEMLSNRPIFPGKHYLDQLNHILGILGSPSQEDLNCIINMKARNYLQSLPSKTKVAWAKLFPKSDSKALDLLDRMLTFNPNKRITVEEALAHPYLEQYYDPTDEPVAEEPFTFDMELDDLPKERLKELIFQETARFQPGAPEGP

`COc1cc(C)cc2c1C(=O)c1c(cc(O)c(O)c1O)C2=O`: the figures for the “fold change (FC)” value with HT-22 [1] and with HT-22 [8] were 1.4 and 0.98, respectively. Further, the Activity result is “Dose-dependent effect” in assay [2], “Dose-dependent effect” in the assay with HT-22 [5] and 70% in assay [9]. In addition, the IC50 in assay [2] was 42.2 µM. For the same molecule, the inhibition result (in assay [3]; in the assay filed under Mus musculus; in [4]; in the assay with HT-22 [7]) was “Active” throughout. Moreover, the result in the assay on HT-22 [6] and in the assay on HT-22 [10] was Active.
